Reference: ChEMBL document CHEMBL1157249, “Alpha-glucosidase inhibitory anthranols, kenganthranols A-C, from the stem bark of Harungana madagascariensis” (J Nat Prod, 2006)
Active and inactive are the calls of the source. No cut-off for these calls is given here.

Assays:
Saccharomyces [1] = assay: Inhibition of Saccharomyces sp. alpha glucosidase at 800 uM by spectrophotometry
[2] = (§1) Inhibition of Saccharomyces sp. alpha glucosidase by spectrophotometry
Summary of the method: (§2)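 Yeast (Saccharomyces sp.) α-glucosidase, 250 units/mL, in 50 mM sodium phosphate buffer with 100 mM NaCl, pH 6.9, 37 °C; substrate […] p-nitrophenyl α-D-glucopyranoside. Hydrolysis followed continuously as absorbance increase at 400 nm. 1-Deoxynojirimycin (0.425 mM) and acarbose (0.78 mM) served as positive controls. Modified literature method.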

Saccharomyces [3] = assay: as §1; summary of the method: as §2

Activity (Saccharomyces [1]) | IC50 [2] | Activity (Saccharomyces [3]) | SMILES
inactive | – | – | COc1cc2c(c(O)c1/C=C/C(C)C)C(=O)c1c(O)cc(C)cc1C2=O
inactive | – | – | COc1cc2c(c(O)c1CC(=O)C(C)C)C(=O)c1c(O)cc(C)cc1C2=O
inactive | – | – | O=c1c2cc(O)ccc2oc2cccc(O)c12
– | 780 µM | – | C[C@H]1O[C@H](O[C@H]2[C@H](O)[C@@H](O)[C@@H](O[C@H]3[C@H](O)[C@@H](O)C(O)O[C@@H]3CO)O[C@@H]2CO)[C@H](O)[C@@H](O)[C@@H]1N[C@H]1C=C(CO)C(O)[C@H](O)[C@H]1O (single isomer, unassigned) [ACARBOSE]
– | 426 µM | – | OC[C@H]1NC[C@H](O)[C@@H](O)[C@@H]1O [DUVOGLUSTAT]
– | 6 µM | Dose-dependent effect | CC(C)=CCc1c(C)cc(O)c2c(O)c3c(cc12)C(CC=C(C)C)(CC=C(C)C)C(O)=CC3=O [HARUNGANIN]
– | 12 µM | Dose-dependent effect | CC(C)=CCc1c(C)c(CC=C(C)C)c2c(c1O)C(=O)c1c(O)cc(O)c(CC=C(C)C)c1C2 [HARUNGANOL B]
– | 6.3 µM | Dose-dependent effect | CC(C)=CCc1c(O)c(CC=C(C)C)c2c(c1O)C(=O)c1c(O)cc(C)c(CC=C(C)C)c1C2O (stereo not given) [KENGANTHRANOL B]
– | 21.9 µM | Dose-dependent effect | COC1c2c(CC=C(C)C)c(C)cc(O)c2C(=O)c2c(O)cc3c(c21)CC(C(C)(C)O)O3 (stereo not given) [KENGANTHRANOL C]
– | 192 µM | Dose-dependent effect | COc1cc(O)c2c(c1)C(=O)c1cc(C)cc(O)c1C2=O [PHYSCION]
